Reference: ChEMBL document CHEMBL1141950, “Rapamycin analogs with reduced systemic exposure” (Bioorg Med Chem Lett, 2005)

Legend:
[1] = species: Rattus norvegicus; test: Efficacy in T-cell mediated inflammatory response by delayed type hypersensitivity model in Sprague-Dawley rat; assay type: functional
[2] = Tmax in male Sprague-Dawley rat administered with 2.5 mg/kg, po; assay type: ADME, organism-based; parameters: dose 2.5 mg/kg, route oral; settings: in vivo
[3] = species: Rattus norvegicus; test: Efficacy in CD4+ T-cell mediated experimental autoimmune encephalomyelitis model in Lewis rat; assay type: functional
In short: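 Rat EAE induced by subcutaneous injection of homogenized isologous spinal cord in modified complete Freund's adjuvant; value reported with range and n.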

[4] = species: Rattus norvegicus; test: Efficacy in T-cell mediated adjuvant arthritis model in Lewis rat; assay type: functional
[5] = Half life in male Sprague-Dawley rat administered with 2.5 mg/kg, po; assay type: ADME, organism-based; parameters: dose 2.5 mg/kg, route oral; settings: in vivo
[6] = Oral bioavailability in male Sprague-Dawley rat administered with 2.5 mg/kg, po; assay type: ADME, organism-based; settings: in vivo
[7] = AUC in male Sprague-Dawley rat administered with 2.5 mg/kg, po; assay type: ADME, organism-based; parameters: dose 2.5 mg/kg, route oral; settings: plasma
[8] = Cmax in male Sprague-Dawley rat administered with 2.5 mg/kg, po; assay type: ADME, organism-based; parameters: dose 2.5 mg/kg, route oral; settings: in vivo
[9] = tested on: T-cell; test: T-cell antiproliferative activity in human mixed lymphocyte reaction; assay type: functional, cell-based
In short: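 Human mixed lymphocyte reaction carried out in serum-containing medium; IC50 given as mean ± SEM for n determinations.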

[10] = tested on: T-cell; test: Antiproliferative activity in Lewis rat lymph node cells in rat mixed lymphocyte reaction; assay type: functional, cell-based
In short: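 Rat mixed lymphocyte reaction run serum free: Lewis rat lymph node cells (responders) stimulated by Brown–Norway splenocytes; IC50 reported as mean ± SEM of n determinations.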

[11] = Half life in human in a multiple dose escalation study; assay type: ADME, organism-based; settings: in vivo

| Tmax [2] [h] | half-life [5] [h] | bioavailability [6] [%] | AUC [7] [ng·h/mL] | Cmax [8] [ng/mL] | half-life [11] [h] | Structure (SMILES) | ED50 [1] [mg/kg] | ED50 [3] [mg/kg] | ED50 [4] [mg/kg] | IC50 [9] [nM] | IC50 [10] [nM] |
| --- | --- | --- | --- | --- | --- | --- | --- | --- | --- | --- | --- |
| 0.4 | 8.7 | 6.2 | 132 | 29.7 | – | CO[C@H]1C[C@@H]2CC[C@@H](C)[C@@](O)(O2)C(=O)C(=O)N2CCCC[C@H]2C(=O)OC([C@H](C)C[C@@H]2CC[C@@H](OC(=O)N(C)OC)[C@H](OC)C2)CC(=O)[C@H](C)/C=C(\C)[C@@H](O)[C@@H](OC)C(=O)[C@H](C)C[C@H](C)/C=C/C=C/C=C/1C (stereo not given in full) | 0.4 | 0.5 | 0.3 | 5.9 | 2500 |
| – | – | – | – | – | – | CO[C@H]1C[C@@H]2CC[C@@H](C)[C@@](O)(O2)C(=O)C(=O)N2CCCC[C@H]2C(=O)O[C@H]([C@H](C)C[C@@H]2CC[C@H](n3ncnn3)[C@H](OC)C2)CC(=O)[C@H](C)/C=C(\C)[C@@H](O)[C@@H](OC)C(=O)[C@H](C)C[C@H](C)/C=C/C=C/C=C/1C | 2 | – | – | 3.3 | 1500 |
| 0.5 | 33.4 | 43.2 | 559 | 50.8 | 63 | CO[C@H]1C[C@@H]2CC[C@@H](C)[C@@](O)(O2)C(=O)C(=O)N2CCCC[C@H]2C(=O)O[C@H]([C@H](C)C[C@@H]2CC[C@@H](O)[C@H](OC)C2)CC(=O)[C@H](C)/C=C(\C)[C@@H](O)[C@@H](OC)C(=O)[C@H](C)C[C@H](C)/C=C/C=C/C=C/1C [SIROLIMUS] | 0.5 | 0.3 | 0.2 | 1.6 | 2600 |
| 0.4 | 7.9 | 12.1 | 163 | 46.7 | 25 | CO[C@H]1C[C@@H]2CC[C@@H](C)[C@@](O)(O2)C(=O)C(=O)N2CCCC[C@H]2C(=O)O[C@H]([C@H](C)C[C@@H]2CC[C@H](n3cnnn3)[C@H](OC)C2)CC(=O)[C@H](C)/C=C(\C)[C@@H](O)[C@@H](OC)C(=O)[C@H](C)C[C@H](C)/C=C/C=C/C=C/1C [ZOTAROLIMUS] | 1.7 | 1.2 | 0.7 | 2 | 1400 |
